Reference: ChEMBL document CHEMBL3244118, “3-(3-Substituted prop-1-enyl)cephalosporins” (1977)

Experiments:
Assay type in all cases: functional
Staphylococcus aureus [1] = test: Antibacterial activity against Staphylococcus aureus Smith infected in sc dosed mouse assessed as survival of host administered 1 hr and 5 hrs post challenge measured 72 hrs post challenge
In short: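 Mice infected ip with about 2×10^3 S. aureus Smith organisms per mouse, culture diluted in 4% hog gastric mucin for uniformly lethal infection. Twofold dilutions given sc in equally divided portions at 1 and 5 h postinfection, four groups of ten mice. Survivors observed for 72 h. PD50 (total mg/kg protecting 50%) calculated by probit analysis.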

Streptococcus pyogenes = test: Antibacterial activity against Streptococcus pyogenes ATCC 8668 by agar inclusion method
In short: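 MIC by agar inclusion, twofold dilutions in brain heart infusion medium at pH 7.4, reported in […].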

Staphylococcus aureus [2] = test: Antibacterial activity against penicillin G-resistant Staphylococcus aureus ATCC 14154 by agar inclusion method
In short: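 MIC by agar inclusion in brain heart infusion medium, pH 7.4, using twofold dilutions. Strain ATCC 14154 is penicillin G resistant. Values reported in […].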

Row | Compound | PD50 (Staphylococcus aureus [1]) [µmol/kg] | MIC (Streptococcus pyogenes) [µM] | MIC (Staphylococcus aureus [2]) [µM]
1 | CC(=O)OC/C=C/C1=C(C(=O)[O-])N2C(=O)[C@@H](NC(=O)Cc3cccs3)[C@H]2SC1.[Na+] | 1.85 | < 2 | 560
2 | Cn1nnnc1SC/C=C/C1=C(C(=O)[O-])N2C(=O)[C@@H](NC(=O)Cc3cccs3)[C@H]2SC1.[Na+] | 0.3 | 1.6 | 200
3 | Cn1nnnc1SCC1=C(C(=O)[O-])N2C(=O)[C@@H](NC(=O)Cc3cccs3)[C@H]2SC1.[Na+] | 1.69 | 13 | 100
4 | CC(=O)OCC1=C(C(=O)[O-])N2C(=O)[C@@H](NC(=O)Cc3cccs3)[C@H]2SC1.[Na+] [CEPHALOTHIN SODIUM] | 3.54 | 74 | 480
